Biological target: T1, PMPMEase (EPL, esterase from porcine liver) (Sus scrofa, UniProt Q29550)
T1 sequence (Q29550 19-566): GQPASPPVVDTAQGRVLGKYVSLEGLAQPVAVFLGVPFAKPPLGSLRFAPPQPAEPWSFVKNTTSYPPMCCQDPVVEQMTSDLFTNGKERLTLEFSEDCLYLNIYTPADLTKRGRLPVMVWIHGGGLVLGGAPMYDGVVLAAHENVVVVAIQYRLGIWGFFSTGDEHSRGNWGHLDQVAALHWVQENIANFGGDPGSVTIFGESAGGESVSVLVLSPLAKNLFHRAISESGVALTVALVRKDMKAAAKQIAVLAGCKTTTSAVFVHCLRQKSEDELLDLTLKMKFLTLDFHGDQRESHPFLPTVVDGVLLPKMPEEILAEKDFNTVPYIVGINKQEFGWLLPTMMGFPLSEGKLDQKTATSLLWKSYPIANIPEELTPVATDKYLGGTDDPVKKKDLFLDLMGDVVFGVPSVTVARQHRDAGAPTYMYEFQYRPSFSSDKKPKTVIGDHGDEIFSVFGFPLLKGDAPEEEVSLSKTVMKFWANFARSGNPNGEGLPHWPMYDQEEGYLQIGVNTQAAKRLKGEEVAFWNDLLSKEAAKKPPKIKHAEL
Test: HPLC product assay with UV detection, Michaelis-Menten fit
Assay type: biochemical
How it was run: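 Commercial porcine liver esterase (0.1 to 5 µg per assay, depending on substrate) was incubated with varying concentrations of S-alkylated cysteinyl ester substrates in 100 mM Tris-HCl, pH 7.4, with 5% DMSO at 37°C. Reactions were stopped, and acid products were quantified by reversed-phase HPLC at 260 nm (p-nitrobenzoyl substrates) or 214 nm (others). Base-hydrolysed substrate standards supplied the calibration. Km came from a Michaelis-Menten fit.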

| Km | Structure (SMILES) |
| --- | --- |
| 21 ± 4.2 µM | COC(=O)[C@@H](CSC/C=C(\C)CC/C=C(\C)CCC=C(C)C)NC(C)=O [L-69, (S)-methyl 3-((2E,6E)-3,7,11-trimethyldodeca-2,6,10-trienylthio)-2-acetamidopropanoate] |
| 11 ± 0.9 µM | COC(=O)[C@@H](CSC/C=C(\C)CC/C=C(\C)CCC=C(C)C)NC(=O)c1ccc([N+](=O)[O-])cc1 [L-70, (S)-methyl 3-((2E,6E)-3,7,11-trimethyldodeca-2,6,10-trienylthio)-2-(4-nitrobenzamido)propanoate] |
| 87 ± 12 µM | COC(=O)[C@H](CSC/C=C(\C)CCC=C(C)C)NC(=O)c1ccc([N+](=O)[O-])cc1 [L-72, (R)-methyl 3-((E)-3,7-dimethylocta-2,6-dienylthio)-2-(4-nitrobenzamido)propanoate] |
| 505 ± 63 µM | CCSC[C@H](NC(=O)c1ccc([N+](=O)[O-])cc1)C(=O)OC [L-74, (R)-methyl 2-(4-nitrobenzamido)-3-(ethylthio)propanoate] |
| 5.9 ± 0.7 µM | CC(C)=CCC/C(C)=C/CC/C(C)=C/CSC[C@H](NC(=O)c1ccc([N+](=O)[O-])cc1)C(=O)OC(C)C [L-75, (R)-isopropyl 3-((2E,6E)-3,7,11-trimethyldodeca-2,6,10-trienylthio)-2-(4-nitrobenzamido)propanoate] |
| 11 ± 0.9 µM | CCOC(=O)[C@H](CSC/C=C(\C)CC/C=C(\C)CCC=C(C)C)NC(=O)c1ccc([N+](=O)[O-])cc1 [L-76, (R)-ethyl 3-((2E,6E)-3,7,11-trimethyldodeca-2,6,10-trienylthio)-2-(4-nitrobenzamido)propanoate] |
| 294 ± 25 µM | COC(=O)[C@H](CSCC=C(C)C)NC(=O)c1ccc([N+](=O)[O-])cc1 [L-77, (R)-methyl 3-(3-methylbut-2-enylthio)-2-(4-nitrobenzamido) propanoate] |
| 15 ± 2.7 µM | COC(=O)[C@H](CSC/C=C(\C)CC/C=C(\C)CC/C=C(\C)CCC=C(C)C)NC(=O)c1ccc([N+](=O)[O-])cc1 [L-80, (R)-methyl 3-((2E,6E,10E)-3,7,11,15-tetramethylhexadeca-2,6,10,14-tetraenylthio)-2-(4-nitrobenzamido) propanoate] |
| 960 ± 180 µM | COC(=O)[C@H](CSCCC(C)C)NC(=O)c1ccc([N+](=O)[O-])cc1 [L-81, (R)-methyl 2-(4-nitrobenzamido)-3-(isopentylthio)propanoate] |
| 56 ± 9.6 µM | COC(=O)[C@H](CSCC[C@@H](C)CCC=C(C)C)NC(=O)c1ccc([N+](=O)[O-])cc1 [L-83, (R)-methyl 3-((S)-3,7-dimethyloct-6-enylthio)-2-(4-nitrobenzamido)propanoate] |
| 53 ± 7 µM | COC(=O)[C@H](CSCC[C@H](C)CCC=C(C)C)NC(=O)c1ccc([N+](=O)[O-])cc1 [L-86, (R)-methyl 3-((R)-3,7-dimethyloct-6-enylthio)-2-(4-nitrobenzamido)propanoate] |
| 40.5 ± 3.7 µM | COC(=O)[C@H](CSCc1ccccc1)NC(=O)c1ccc([N+](=O)[O-])cc1 [L-93, (R)-methyl 2-(4-nitrobenzamido)-3-(benzylthio)propanoate] |
| 400 ± 115 µM | COC(=O)CNC(=O)c1ccc([N+](=O)[O-])cc1 [L-102, methyl 2-(4-nitrobenzamido)acetate] |
| 300 ± 38 µM | COC(=O)[C@H](C)NC(=O)c1ccc([N+](=O)[O-])cc1 [L-111, (S)-methyl 2-(4-nitrobenzamido)propanoate] |
| 8.4 ± 0.89 µM | COC(=O)[C@H](CSC/C=C(\C)CC/C=C(\C)CCC=C(C)C)NC(=O)CNC(=O)c1ccc([N+](=O)[O-])cc1 [RD-18, N-(4-Nitrobenzoylglycyl)-S-(trans, trans-farnesyl)cysteine methyl ester] |
| 29 ± 2.2 µM | COC(=O)[C@H](CSC/C=C(\C)CC/C=C(\C)CCC=C(C)C)NC(=O)c1ccc([N+](=O)[O-])cc1 [RD-PNB, (R)-methyl 3-((2E,6E)-3,7,11-trimethyldodeca-2,6,10-trienylthio)-2-(4-nitrobenzamido)propanoate] |
